The list is not random: actives were taken first. Their share in the collection is about 1.9%.
MC4R ag barr – activates human MC4R beta-arrestin recruitment | U2OS MC4R beta-arrestin complementation, luminescence; percent of melanotan II response, DMSO zero | activation, % at 8.9 µM | actives 0.98% (n = 360,000) | AID 540308;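 active = activation above a per-plate cutoff, the mean activation of sample wells on that plate plus 3 SD, cut at about 8% in these data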
MC4R antag cAMP – antagonists of human melanocortin 4 receptor (MC4R) | MC4R-expressing cells, MTII-stimulated cAMP, LANCE TR-FRET | inhibition, % at 6.5 µM | actives 0.48% (n = 360,000) | AID 540295;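 active = inhibition above its plate's cutoff, the mean of tested wells on that plate plus 3 SD, cut at about 29% in these data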;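 note: 0% = Melanotan II alone and 100% = Melanotan II plus saturating MCL0020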
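Material: U2OS-MC4R stable cell line | Reagent: Melanotan II challenge after compound preincubation | Doses: One concentration, 6.5 µM nominal | Incubation: 30-min compound preincubation, 1-h Melanotan II challenge, 1-h detection, room temperature | Signal: TR-FRET cAMP assay | Replicates: One well per compound, no replicates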
NOD2 RIPK2 PPI – inhibitors of human NOD2-RIPK2 interaction | AID 624267 | CHO BLA complementation NOD2-RIPK2, CCF4 ratio | actives 0.38% (n = 360,000) | inhibition, % at 4.98 µM | O43353; in the data active = inhibition above about 21%;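 note: 0% = vehicle only and 100% = reference blocker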
NTR1 ag – activates human neurotensin receptor 1. P30989. NTR1-U2OS beta-arrestin-GFP spot imaging, agonist mode. activation, % at 20 µM. actives 0.17% (n = 330,000). AID 493036;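 active = activation at or above 40% of the spot to cytoplasm intensity ratio, with at least 20 cells analyzed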;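 note: 0% = DMSO without peptide and 100% = 100 nM NTR1 peptide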
Target sequence (P30989 whole entry, looked up): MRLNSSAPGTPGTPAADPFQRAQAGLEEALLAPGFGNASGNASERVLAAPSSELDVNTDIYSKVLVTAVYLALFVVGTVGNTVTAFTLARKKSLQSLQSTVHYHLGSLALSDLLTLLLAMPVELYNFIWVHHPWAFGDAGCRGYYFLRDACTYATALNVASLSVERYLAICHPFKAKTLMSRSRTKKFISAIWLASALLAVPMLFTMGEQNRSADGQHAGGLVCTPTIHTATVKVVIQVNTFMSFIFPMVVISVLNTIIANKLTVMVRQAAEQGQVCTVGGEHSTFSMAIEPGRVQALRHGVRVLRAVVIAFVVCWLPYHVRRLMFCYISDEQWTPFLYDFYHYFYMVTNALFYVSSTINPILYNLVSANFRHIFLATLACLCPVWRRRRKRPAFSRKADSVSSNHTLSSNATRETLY
TLR9-MyD88 block – blocks human TLR9 binding to MyD88; Q9NR96+Q99836; AID 504734; inhibition, % at 4.98 µM; actives 0.21% (n = 340,000); CHO BLA complementation TLR9-MyD88, CCF4 FRET ratio;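 active = inhibition above the mean over all tested compounds plus 3 SD, cut at about 21% in these data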;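 note: 0% = DMSO only wells and 100% = clavulanate BLA inhibitor control wells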
TLR4 MyD88 comp – blocks binding of human TLR4 to MyD88. AID 861. O00206+Q99836. inhibition, % at 8.4 µM. HeLa CL3-4 TLR4/MyD88 BLA complementation, FRET ratio. actives 0.18% (n = 200,000); in the data active = inhibition above about 25%;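 note: 0% = vehicle and 100% = reference inhibitor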
* marks the source's active call; other numbers are inactive results; . = no result shown.

SMILES	MC4R ag barr	MC4R antag cAMP	NOD2 RIPK2 PPI	NTR1 ag	TLR9-MyD88 block	TLR4 MyD88 comp
CCCc1c(C(=O)N/N=C/c2ccoc2)nnn1-c1nonc1N	-1.4	2.4	1.7	.	-13.4	.
Cc1ccc(NC(=O)Nc2nnc(Cc3ccc([N+](=O)[O-])cc3)s2)cc1	9.3*	-9.8	0.1	1.3	-1.6	8.2
COc1ccccc1N(C(=O)CCl)c1cn(C(C)=O)c2ccccc12	8.6*	5.9	-8.3	6.3	-2.0	.
Cc1[nH]c(C)c(S(=O)(=O)NCc2ccc(F)cc2)c1C(=O)N1CCCC1	-1.3	-0.4	4.2	-1.0	4.3	.
O=C(CNC(=O)c1sc2ccccc2c1Cl)NCc1cccc(C(F)(F)F)c1	9.4*	6.9	-2.2	1.2	9.5	.
O=C(CC(Nc1ccccc1)C(=O)O)c1ccccc1 (stereo not drawn)	-1.4	0.6	-5.2	-1.8	3.4	.
CCOC(=O)c1nc(C)nc(Sc2n[nH]c(-c3ccc(C(C)(C)C)cc3)n2)c1C	9.3*	-1.4	4.0	0.1	-5.9	.
O=C(NCCOc1ccccc1)c1ccccc1Cl	-2.0	2.7	-14.5	-0.2	-0.3	.
CCCC[C@@H]1CNCCN1CCc1cc(C(F)(F)F)cc(C(F)(F)F)c1	5.4	1.1	0.0	14.4	-13.9	.
CCCn1c(C(C)Nc2nc(-c3cccc(Br)c3)cs2)nc2ccccc21 (stereo not drawn)	0.1	5.7	5.9	7.7	-14.7	.
Cc1cc(C)nc(SCC(=O)Nc2ncc(Cc3cccc(Cl)c3Cl)s2)n1	8.8*	-7.2	-0.6	2.2	-2.8	-6.7
Oc1ccccc1C1=Nc2ccccc2N=C(c2ccco2)C1	8.5*	1.1	6.6	2.7	5.5	-0.2
COc1cccc(-c2sc3cc(OC)c(OC)cc3c2-c2ccc(OCCN3CCCCC3)cc2)c1	11.3*	14.0	-1.5	20.7	-2.5	.
Cc1ccccc1OCC(O)CN1CCN(c2ccc(Cl)cc2)CC1 (stereo not drawn)	8.2*	7.5	10.0	2.5	8.4	.
COC1=CC(=O)C=C(OC)C1=O	-2.9	-9.2	21.9*	.	15.0	.
O=C(NCCO)/C(=C\c1cccc([N+](=O)[O-])c1)NC(=O)c1cccs1	-1.1	1.9	0.3	.	2.1	.
O=C(CN1CCC(Cc2ccccc2)CC1)NC(=O)NCc1ccccc1	9.6*	8.6	6.9	1.9	-7.5	2.7
COc1cc(OC)c2c(-c3cccc(-c4ccc(CO)cc4)c3)cc(=O)oc2c1	-1.2	-32.0	23.2*	6.6	4.9	.
CSc1nnc(C(C)c2ncc(C(F)(F)F)cc2Cl)n1C (stereo not drawn)	1.9	12.4	-12.8	-1.4	1.8	-0.6
C=CCn1c(=O)[nH]c2nc3cc(N=CN(C)C)c(C)cc3nc2c1=O	-2.5	-4.1	-9.2	2.4	1.6	.
Oc1ccc(/C=N/Nc2ccnc3cc(Cl)ccc23)c(O)c1	8.1	0.3	10.0	-3.5	9.2	.
CC(C)(C)C1=CC(=O)C(=O)C(C(C)(C)C)=C1	24.6*	10.1	-12.3	-2.1	-3.5	-1.5
CCCOc1ccc(F)cc1-c1cc(C(=O)NCc2cccs2)[nH]n1	-0.4	-3.0	2.9	.	.	.
Cc1cc(C)c(NC(=O)c2ccccc2CCc2ccccc2)c(C)c1	28.9*	0.4	-4.4	4.3	3.4	-4.0
COc1ccc(NC(=O)CSc2cn[nH]n2)cc1OC	-0.5	8.7	-3.3	-1.8	4.7	.
SMILES	MC4R ag barr	MC4R antag cAMP	NOD2 RIPK2 PPI	NTR1 ag	TLR9-MyD88 block	TLR4 MyD88 comp
C=CCn1c(SCC(=O)Nc2cc(C)on2)nc2sc3c(c2c1=O)CCCC3	-2.5	3.0	-0.9	1.3	-2.0	6.2
CCCCCCCCCCCCCCCC[n+]1ccc(C(N)=O)cc1	9.2*	21.6	-7.2	0.6	1.0	-15.1
CCOC(=O)c1c(-c2ccc(C)o2)csc1NC(=O)CN1CCCCC1	-3.7	18.1	1.3	17.1	1.6	-9.5
CCOc1nc(NCCc2ccc(OC)c(OC)c2)nc(N2CCN(c3ccc(OC)cc3)CC2)n1	-0.3	13.5	5.5	15.3	-3.1	1.2
Cn1cc(-c2cnc3c(NC=O)cc(-c4cccc(C(F)(F)F)c4)cn23)cn1	1.9	-10.9	5.9	.	.	.
c1ccc(CC[C@@H]2CC[C@@H](CCc3ccccc3)N2)cc1	8.4*	-2.3	3.7	-0.4	2.4	.

Source: PubChem BioAssay (several laboratories)
